Legend:
[1] = test system: HiBiT F3 in ARPE-19 cells; experiment: non-HTS extracellular/intracellular HiBiT F3 assay; assay type: cell-based, human; settings: for HiBiT F3 secretion (extracellular) / intracellular HiBiT F3 levels: dose-responsive, ARPE-19
Procedure, shortened: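 HiBiT F3 ARPE-19 cells were plated at 200,000 cells/mL, and test compound in medium was added the next day. Treatment lasted 72 h or 1 week, with medium and compound renewed after 96 h for 1-week wells. For intracellular signal, cells were washed in HBSS and lysed 5 min with shaking in lytic buffer containing LgBiT (1:100) and substrate (1:50). Luminescence was read on 40 μL of lysate.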

HiBiT F3 ARPE-19 cells = experiment: Cell Titer Glo 2.0 viability counter screen; assay type: cell-based, human; settings: 1.66 and 5 μM, 48 h
[2] = test system: HiBiT F3 ARPE-19 cells (fibulin-3 production); experiment: HTS whole-well HiBiT F3 assay; assay type: cell-based, human; settings: 0.2 nM – 50 μM, 24 h
Procedure, shortened: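 Genome-edited heterogeneous ARPE-19 cells (2xFLAG-VS-HiBiT inserted after Ser16 of F3) were seeded at ~5,000 cells/well in 384-well plates and grown 24 h at 37°C. Medium was exchanged, and test compound in 0.1% DMSO was applied for 24 h. Plates were cooled 20 min at RT, then received a lytic buffer master mix with LgBiT (1:100) and lytic substrate (1:50). After 5 min shaking, whole-well luminescence was read.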

ARPE-19 cells = experiment: lactate dehydrogenase; assay type: cell-based, human
Procedure, shortened: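 Test compound was applied to ARPE-19 cells for 72 h or 1 week. Media were spun at 1,000 RPM for 5 min. In technical triplicate, 50 μL of cleared medium was mixed with an equal volume of LDH reaction buffer for 30 min at 37°C. DMSO-treated medium served as control, and lysis buffer-treated cells served as positive control.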

[3] = test system: HiBiT WT F3 and HiBiT R345W F3 ARPE-19 cells; experiment: extracellular HiBiT assay on transwells, WT and R345W F3; assay type: cell-based, human; settings: 1 μM, 1 week, serum-free
Procedure, shortened: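 Cells carried HiBiT-tagged WT or R345W F3 in ARPE-19, with R345W made by knock-in in clonal cells. They were seeded on polyester transwells (~100,000/well for 12-well, ~30,000/well for 24-well) and switched to serum-free medium the next day, with changes every 3–4 days. After 1 week, cells were treated 1 week with 1 μM test compound or 0.1% DMSO in serum-free medium. Apical and basal media were then assayed for extracellular HiBiT luminescence.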

MMP2 = MMP2 zymography; assay type: cell-based, human; settings: 1 μM, 1 week, HiBiT WT F3 and R345W F3 cells
Procedure, shortened: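 HiBiT WT or R345W F3 ARPE-19 cells were grown on polyester transwells in serum-free medium for 1 week, then treated 1 week with 1 μM test compound or 0.1% DMSO. Apical and basal media went in non-reducing SDS buffer onto 10% gelatin gels (140 V, 90 min). Gels were renatured 30 min at RT, developed 30 min at RT, then overnight at 37°C in fresh developing buffer. Coomassie R-250 staining and densitometry followed.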

[4] = test system: HiBiT F3 in primary human dermal fibroblasts; experiment: HiBiT F3 assay in primary dermal fibroblasts; assay type: cell-based; settings: 72 h, dose-responsive
[5] = CHIR PK experiment with LC-MS/MS; assay type: in vivo, mouse
Procedure, shortened: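 C57BL/6J mice (three per time point, at least one male and one female) received 25 mg/kg i.p. of test compound. It was given as 5 mg/mL in 2% DMSO/5.7% Captisol in PBS. Tissues were collected at 0, 30, 180, 360, 960 and 1440 min under isoflurane, and retina and liver were homogenized in PBS. […] Eye level was estimated from a vitreous volume of ~4.4 μL.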

[6] = test system: secreted proteome of HiBiT ARPE-19 cells; experiment: secreted proteome visualization and mass spectrometry; assay type: cell-based, human
[7] = test system: TCF-dependent Wnt signaling in HiBiT F3 ARPE-19 cells; experiment: 7xTCF reporter; assay type: cell-based, human; settings: 1 μM, one week, 7TFP cells
[8] = test system: HiBiT F5 in ARPE-19 cells; experiment: HiBiT fibulin-5; assay type: cell-based, human
[9] = test system: BLamD in R345W+/+ knockin mice; experiment: basal laminar deposit; assay type: in vivo, mouse; settings: treated mice (30/720 FOV), 25 mg/kg i.p., 1 mo; untreated 14.205%
[10] = test system: transcriptome of HiBiT F3 ARPE-19 cells; experiment: bulk RNAseq; assay type: cell-based, human; settings: 1 μM, 1 week
Procedure, shortened: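 The next day, 1 μM test compound or DMSO (1:1000) was added, with a media change at 96 h. Total RNA was extracted 7 days after treatment start and stored at −80°C. PCR-amplified libraries were bead-purified and quality-checked on a Bioanalyzer before sequencing.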

[11] = preclinical neurological disorder studies; ref [61]; cited from earlier work
[12] = test system: HiBiT mouse F3 in NIH-3T3 cells; experiment: HiBiT F3 assay in NIH-3T3 fibroblasts; assay type: cell-based; settings: NIH-3T3 mouse cells, 72 h
[13] = both, C57BL/6J, mouse, eye, ip, 25 mg/kg
[14] = both, C57BL/6J, mouse, liver, ip, 25 mg/kg
[15] = both, C57BL/6J, mouse, plasma, ip, 25 mg/kg
[16] = both, C57BL/6J, mouse, retina, ip, 25 mg/kg

Compound: 6-bromoindirubin-3-oxime [BIO]
- HiBiT F3 secretion (extracellular) ([1]; 72 h): significantly reduced
- intracellular HiBiT F3 levels ([1]; 72 h): significantly reduced

Compound: CN1CCN(S(=O)(=O)c2ccc(-c3cnc(N)c(C(=O)Nc4cccnc4)n3)cc2)CC1 [AZD2858]
- cytotoxicity profile (HiBiT F3 ARPE-19 cells): favorable cytotoxicity profiles
- dose-response confirmation of HiBiT F3 reduction [2]: demonstrated dose-responsiveness

Compound: Cc1c[nH]c(-c2cnc(NCCNc3ccc(C#N)cn3)nc2-c2ccc(Cl)cc2Cl)n1 [CHIR99021]
- toxicity by LDH release (ARPE-19 cells; 72 h): non-toxic
- cell death by LDH release (ARPE-19 cells; prolonged low level, one week): does not increase cell death
- apically and basally secreted HiBiT WT F3 and HiBiT R345W F3 [3]: significantly reduced
- reduction of MMP2 levels in apical media (MMP2): 16-17%
- reduction of MMP2 levels in basal media (MMP2): 29-31%
- intracellular HiBiT F3 [4]: significantly reduced
- secreted HiBiT F3 [4]: significantly reduced
- estimated peak concentration of CHIR in the eye ([5]; after 30 min, 25 mg/kg i.p., based on vitreous volume ~4.4 μL): ~ 1.3 μM
- concentration at 3 h [5, 13]: ~1100 nM
- concentration at 6 h [5, 13]: 364 nM
- concentration at 24 h [5, 13]: 151 nM
- Cmax [5, 14]: 33300 ng/g
- Tmax [5, 14]: 0.5 h
- concentration at 30 min [5, 14]: 33300 ng/g
- concentration at 180 min [5, 14]: 4680 ng/g
- concentration at 360 min [5, 14]: 1160 ng/g
- concentration at 960 min [5, 14]: 6.1 ng/g
- concentration at 1440 min [5, 14]: 5.2 ng/g
- half-life [5, 14]: 2 h
- MRT ([5]; both, C57BL/6J, mouse, liver, ip, 25 mg/kg, MRT, 25 mpk IP): 1.57 h
- AUC(0-t) [5, 15]: 15500 ng·h/mL
- CL/F [5, 15]: 27 mL/min/kg
- Cmax [5, 15]: 9250 ng/mL
- Tmax [5, 15]: 0.5 h
- concentration at 30 min [5, 15]: 9250 ng/mL
- concentration at 180 min [5, 15]: 490 ng/mL
- concentration at 360 min [5, 15]: 41 ng/mL
- concentration at 960 min [5, 15]: 0.3 ng/mL
- concentration at 1440 min [5, 15]: 0.4 ng/mL
- half-life [5, 15]: 1.97 h
- MRT ([5]; both, C57BL/6J, mouse, plasma, ip, 25 mg/kg, MRT, 25 mpk IP): 0.817 h
- Cmax [5, 16]: 527 ng/g
- Tmax [5, 16]: 0.5 h
- concentration at 30 min [5, 16]: 527 ng/g
- concentration at 180 min [5, 16]: 434 ng/g
- concentration at 360 min [5, 16]: 148 ng/g
- concentration at 960 min [5, 16]: 41 ng/g
- concentration at 1440 min [5, 16]: 61 ng/g
- half-life [5, 16]: 6.75 h
- MRT ([5]; both, C57BL/6J, mouse, retina, ip, 25 mg/kg, MRT, 25 mpk IP): 6.05 h
- AUClast ([5]; liver, 25 mpk IP, mouse): 4,231,688 ± 272,680 min*ng/g
- Vz_F ([5]; plasma, 25 mpk IP, mouse): 4.586 L/kg
- AUClast ([5]; retina, 25 mpk IP, mouse): 213,348 ± 17,725 min*ng/g
- MRT ([5]; retina, 25 mpk IP, mouse, 25 mg/kg): 6.03 h
- total protein secretion (SDS-PAGE of concentrated media) ([6]; 10 μM): clear increase
- banding pattern or intensity of secreted protein ([6]; 0.1 or 1 μM): relatively little detectable change
- TCF activation (FLuc) [7]: without triggering TCF activation
- secreted F5 ([8]; 72 h, all concentrations used): dose-responsive reduction
- F5 secretion ([8]; week-long treatment, only at 1 and 10 μM): significantly reduced
- FOVs containing deposits (BLamDs) [9]: 4.167%
- reduction of F3 secretion ([1]; 1 μM, one week): 49.9 ± 7.0%
- reduction of HiBiT F3 secretion ([1]; 10 μM, 72 h): up to 76%
- HiBiT F3 secretion (extracellular) ([1]; 72 h): significantly reduced
- intracellular HiBiT F3 levels ([1]; 72 h): significantly reduced
- PEDF (SERPINF1) in proteomics and RNAseq datasets [10]: significantly upregulated
- transcripts of TYR and TYRP1 [10]: significantly upregulated
- blood-brain barrier crossing [11]: can cross the blood-brain barrier
- F3 production [12]: reduced F3 production

Compound: Cc1cnc(-c2cnc(NCCNc3ccc(C#N)cn3)nc2-c2ccc(Cl)cc2Cl)[nH]1.Cl.Cl.Cl [CHIR trihydrochloride]
- Tmax ([5]; liver, 25 mpk IP, mouse): 0.5 h
- Tmax ([5]; plasma, 25 mpk IP, mouse): 0.5 h
- Tmax ([5]; retina, 25 mpk IP, mouse): 0.5 h

Compound: [Cl-].[Li+] [LiCl, lithium chloride]
- HiBiT F3 secretion (extracellular) ([1]; 72 h): significantly reduced
- intracellular HiBiT F3 levels ([1]; 72 h): significantly reduced
